Our source for the Drug metabolism, Km and Vmax/Km values is ChEMBL document CHEMBL3526062, “Role of human UDP-glucuronosyltransferases in the biotransformation of the triazoloacridinone and imidazoacridinone antitumor agents C-1305 and C-1311: highly selective substrates for UGT1A10” (Drug Metab Dispos, 2012).

The nature of series [1]: Drug metabolism in human stomach microsomes assessed as glucuronidation activity at 0.1 mM for 60 mins in presence of 3 mM UDP-GlcUA. Format: ADME. To be noted: 1 h, 100 µM. The method in brief:
(§1)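 Microsomes from single donors (20 μg protein) incubated with 0.1 mM substrate and 3 mM UDP-GlcUA for 60 min at 37°C in Tris-HCl pH 7.4 buffer with 5 mM MgCl2, 5 mM saccharolactone and 2% DMSO. Glucuronide measured by HPLC; donor data summarized as box-and-whisker plots.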

Series [2] addresses T1, UDP-glucuronosyltransferase 1A10 (Homo sapiens, UniProt Q9HAW8).
T1 sequence (Q9HAW8 whole entry): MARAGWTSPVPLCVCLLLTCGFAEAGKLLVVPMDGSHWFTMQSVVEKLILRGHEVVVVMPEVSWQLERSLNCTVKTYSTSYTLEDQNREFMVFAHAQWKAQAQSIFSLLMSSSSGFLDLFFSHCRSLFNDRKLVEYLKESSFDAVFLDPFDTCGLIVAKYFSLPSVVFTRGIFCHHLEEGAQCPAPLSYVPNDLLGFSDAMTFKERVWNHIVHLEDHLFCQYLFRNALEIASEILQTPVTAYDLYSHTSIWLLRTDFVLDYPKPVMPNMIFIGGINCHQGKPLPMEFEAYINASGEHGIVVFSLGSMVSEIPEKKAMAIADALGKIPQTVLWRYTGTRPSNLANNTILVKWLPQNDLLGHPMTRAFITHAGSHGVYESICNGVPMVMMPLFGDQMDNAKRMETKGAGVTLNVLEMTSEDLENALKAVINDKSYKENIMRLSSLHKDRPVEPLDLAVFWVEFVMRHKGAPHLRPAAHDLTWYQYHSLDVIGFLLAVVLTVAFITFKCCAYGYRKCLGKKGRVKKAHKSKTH
Briefly: Activity of human recombinant UGT1A10 expressed in baculovirus-infected Sf9 cells assessed as metabolite formation at 200 uM after 60 mins by HPLC analysis. The series is classed as ADME. To be noted: sf9, 1 h. An outline of the steps: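 Protein (5 μg UGT1A10 or microsomal) incubated with 0.2 mM substrate and 3 mM UDP-GlcUA, 60 min. HPLC on C18 at 25°C with a 15–80% methanol gradient in 0.05 M ammonium formate pH 3.4 at 1 ml/min. ESI positive-ion MS and UV/Vis spectra taken from the peaks. Glucuronide confirmed by 60 min further treatment with 1000 U E. coli β-glucuronidase.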

The nature of series [3]: Drug metabolism in human duodenum microsomes assessed as glucuronidation activity at 0.1 mM for 60 mins in presence of 3 mM UDP-GlcUA. The series is classed as ADME, microsome. To be noted: 1 h, 100 µM. The method in brief:
as §1

The target of series [4] is T2, UDP-glucuronosyltransferase 1A1 (Homo sapiens, UniProt P22309).
T2 sequence (P22309 whole entry): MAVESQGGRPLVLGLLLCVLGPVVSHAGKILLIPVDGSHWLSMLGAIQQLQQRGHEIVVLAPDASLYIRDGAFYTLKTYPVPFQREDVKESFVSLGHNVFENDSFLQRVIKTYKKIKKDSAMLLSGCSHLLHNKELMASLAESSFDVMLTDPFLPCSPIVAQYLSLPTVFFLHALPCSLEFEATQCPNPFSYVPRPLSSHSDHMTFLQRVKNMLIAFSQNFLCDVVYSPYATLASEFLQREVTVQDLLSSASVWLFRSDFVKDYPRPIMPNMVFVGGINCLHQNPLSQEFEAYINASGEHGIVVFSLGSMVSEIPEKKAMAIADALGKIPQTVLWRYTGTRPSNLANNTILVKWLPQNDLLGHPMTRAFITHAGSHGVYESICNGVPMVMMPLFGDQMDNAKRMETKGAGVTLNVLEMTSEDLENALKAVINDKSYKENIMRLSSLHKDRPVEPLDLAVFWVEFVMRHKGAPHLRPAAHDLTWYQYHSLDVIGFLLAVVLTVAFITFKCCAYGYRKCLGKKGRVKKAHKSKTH
Briefly: Activity of human recombinant UGT1A1 expressed in baculovirus-infected Sf9 cells assessed as glucuronidation activity per mg of protein at 100 to 200 uM after 60 mins in presence of 3 mM UDP-GlcUA. The series is classed as ADME. To be noted: sf9, 1 h. The method in brief: (§2)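 Screening: 5 μg recombinant UGT protein (His-tag levels normalized) in Tris-HCl pH 7.4, 5 mM MgCl2, 5 mM saccharolactone, 2% DMSO to permeabilize membranes. Substrate at 100 or 200 μM, added in water. Started with 3 mM UDP-GlcUA, 60 min at 37°C, stopped with ethanol, then centrifuged. Glucuronide quantified by reversed-phase C18 HPLC against the substrate response; triplicates.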

Series [5] concerns the target T3, UDP-glucuronosyltransferase 1A9 (Homo sapiens, UniProt O60656).
T3 sequence (O60656 whole entry): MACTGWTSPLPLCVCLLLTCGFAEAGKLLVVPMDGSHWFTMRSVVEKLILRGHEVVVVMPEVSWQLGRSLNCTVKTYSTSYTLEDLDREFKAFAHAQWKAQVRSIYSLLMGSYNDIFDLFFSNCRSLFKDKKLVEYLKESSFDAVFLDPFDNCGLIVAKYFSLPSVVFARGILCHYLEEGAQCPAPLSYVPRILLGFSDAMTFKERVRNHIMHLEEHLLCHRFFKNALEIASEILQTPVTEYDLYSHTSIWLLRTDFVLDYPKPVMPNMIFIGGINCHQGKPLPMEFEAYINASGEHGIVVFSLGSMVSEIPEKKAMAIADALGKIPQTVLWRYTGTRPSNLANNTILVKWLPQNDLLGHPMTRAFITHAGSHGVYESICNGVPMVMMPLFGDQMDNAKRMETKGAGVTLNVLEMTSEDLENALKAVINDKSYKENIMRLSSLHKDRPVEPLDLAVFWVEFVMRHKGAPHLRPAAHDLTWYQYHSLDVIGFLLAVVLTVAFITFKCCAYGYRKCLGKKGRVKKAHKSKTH
Kind of series: Activity of human recombinant UGT1A9 expressed in baculovirus-infected Sf9 cells assessed as glucuronidation activity per mg of protein at 100 to 200 uM after 60 mins in presence of 3 mM UDP-GlcUA. To be noted: sf9, 1 h. Format: ADME. An outline of the steps:
as §2

Series [6] can be described thus: Drug metabolism in human liver microsomes assessed as glucuronidation after 60 mins by Michaelis-Menten equation in presence of 3 mM UDP-GlcUA. The series is classed as ADME. An outline of the steps:
(§3)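 Recombinant UGT membrane protein (5 μg; His-tagged UGT1A levels normalized by anti-His Western blot) or single-donor microsomes (20 μg) incubated with substrate 5–1000 μM and 3 mM UDP-GlcUA in […] pH 7.4, 5 mM MgCl2, 5 mM saccharolactone, 2% DMSO, 60 min, 37°C. Ethanol stop, centrifuged, HPLC-UV. Initial velocities fitted to Michaelis-Menten, Hill or substrate-inhibition models; three determinations.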
Background: Liver microsomes are vesicles of endoplasmic reticulum, rich in cytochrome P450 enzymes.

Series [7] can be described thus: Drug metabolism in human intestinal microsomes assessed as ratio of Vmax to Km for glucuronidation per mg of protein after 60 mins by Michaelis-Menten equation in presence of 3 mM UDP-GlcUA. To be noted: 1 h. The series is classed as ADME, Intestine, Microsome. The method in brief: as §3
Series [8] deals with T1, UDP-glucuronosyltransferase 1A10. Kind of series: Activity of human recombinant UGT1A10 expressed in baculovirus-infected Sf9 cells assessed as glucuronidation activity per mg of protein at 100 to 200 uM after 60 mins in presence of 3 mM UDP-GlcUA. The series is classed as ADME. To be noted: sf9, 1 h. The method in brief: as §2
Another series deals with Liver microsome. Kind of series: Drug metabolism in human liver microsomes assessed as ratio of Vmax to Km for glucuronidation per mg of protein after 60 mins by Michaelis-Menten equation in presence of 3 mM UDP-GlcUA. Format: ADME. To be noted: 1 h. An outline of the steps: as §3

Where only a bound is given, the exact number is not on record here.

Broadly, the Km is the concentration of substrate that gives half-maximal velocity. For `CCN(CC)CCNc1ccc2ncn3c4ccc(O)cc4c(=O)c1c23` [C-1311], the Drug metabolism entry in [1] is “metabolite_detected”; in series [2], “metabolite_detected”; in series [3], “metabolite_detected”; in series [4], < 0.1 nmol/min/mg; in series [5], 0.2 nmol/min/mg; in [8] it was > 0.5 nmol/min/mg. In series [6], the Km at 1 h was found to be 39.3 µM. Moreover, the figures for the Vmax/Km (in series [7]; with Liver microsome) were 5.2 µL/min and 4 µL/min, respectively.
As to `CN(C)CCCNc1ccc2nnn3c4ccc(O)cc4c(=O)c1c23`, the Drug metabolism entry in series [1] is “metabolite_detected”; in series [2], “metabolite_detected”; in [3], “metabolite_detected”; in series [4] it was < 0.1 nmol/min/mg; in series [5], 0.2 nmol/min/mg; in series [8] it was > 0.5 nmol/min/mg. Moreover, the Km at 1 h in [6] was 71.3 µM. The Vmax/Km (in [7]; in the series on Liver microsome) was 5.4 µL/min in each case.
